{"source": "paper PMC9306620", "about": "(Clinical Pharmacology in Drug Development, 2022)", "key": {"HIV-1": {"tested_on": "HIV-1", "conditions": "200-mg dose, treatment-naive adults with HIV-1, phase IIa; cited from earlier work"}, "[1]": {"conditions": "drug interaction studies; cited from earlier work"}, "[2]": {"tested_on": "uridine diphosphate glucuronosyltransferase 1A1", "conditions": "in vitro; cited from earlier work"}, "[3]": {"experiment": "Part 2: safety and tolerability", "format": "in vivo, healthy participants", "conditions": "for Adverse events: abdominal distention (drug related) / Adverse events: anxiety / Adverse events: any event / Adverse events: diarrhea (drug related) / Adverse events: dysmenorrhea / Adverse events: eye irritation / Adverse events: rash maculopapular (drug related, led to withdrawal): part 2, tablet 200 mg", "outline": "(§1)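 Safety followed a single oral 200 mg dose given as two 100-mg capsules or tablets. Adverse events, clinical laboratory tests, vital signs, 12-lead ECG and physical examination were monitored. The safety population was all participants receiving ≥1 dose, summarized descriptively by treatment. AEs occurring later than last treatment + 5 days were not counted. The investigator assessed each AE for drug relatedness.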"}, "HIV-1 subtypes": {"tested_on": "HIV-1 subtypes", "conditions": "in vitro; cited from earlier work"}, "[4]": {"experiment": "Part 2: food effect on plasma pharmacokinetics of the tablet formulation", "format": "in vivo, healthy participants", "conditions": "for AUC(0-t) / AUC(0-inf) / Cmax: human, plasma, oral, 200 mg, geometric LS mean, part 2, analysis of variance; for AUC(0-t): AUC0-t; for AUC(0-inf): AUC0-∞", "outline": "(§2)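 Randomized, open-label, single-dose crossover in healthy adults aged 18–55, with periods separated by a ≥7-day washout. Each oral 200 mg dose was given as two 100-mg units. Plasma was sampled 40 min predose and 1–96 h postdose and assayed by UHPLC-MS/MS. Noncompartmental parameters used actual sampling times. ln-AUC0-t, AUC0-∞ and Cmax were analysed by linear mixed-effects model (treatment, period, sequence fixed; participant random) with 90% CIs.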"}, "[5]": {"experiment": "Part 1: safety and tolerability", "format": "in vivo, healthy participants", "conditions": "N = 18", "outline": "as §1"}, "[6]": {"conditions": "cited from earlier work"}, "[7]": {"format": "in vivo, healthy participants", "conditions": "200 mg, moderate-fat meal; for AUC(0-t) / AUC(0-inf) / Cmax: human, plasma, oral, geometric LS mean, part 1, analysis of variance, n = 18; for AUC(0-t): AUC0-t; for AUC(0-inf): AUC0-∞", "outline": "as §2"}, "[8]": {"tested_on": "organic anion-transporting polypeptide 1B3", "conditions": "in vitro; cited from earlier work"}, "[9]": {"conditions": "tablet 200 mg, high fat, n = 21"}, "[10]": {"conditions": "tablet 200 mg, moderate fat, n = 20"}, "[11]": {"conditions": "tablet 200 mg, high fat vs fasted, part 2"}, "[12]": {"conditions": "tablet 200 mg, moderate fat vs fasted, part 2"}}, "note": "“And” between values parts separate entries of the source, which are not always exact repeats. Equal values may be shown once. Read-outs that look alike come from different tables or passages of the source."}
{"smiles": "C=C(C)[C@@H]1CC[C@]2(NCCN3CCS(=O)(=O)CC3)CC[C@]3(C)[C@H](CC[C@@H]4[C@@]5(C)CC=C(C6=CC[C@@](CF)(C(=O)O)CC6)C(C)(C)[C@@H]5CC[C@]43C)[C@@H]12", "note": "[GSK3640254]", "values": [{"measurement": "reduction in plasma HIV-1 RNA", "setting": "HIV-1", "value": "approximately 2 log10"}, {"measurement": "effect on the pharmacokinetics of combined oral contraceptives", "setting": "[1]", "value": "no meaningful effect"}, {"measurement": "effect on the pharmacokinetics of dolutegravir", "setting": "[1]", "value": "no meaningful effect"}, {"measurement": "effect on the pharmacokinetics of tenofovir alafenamide", "setting": "[1]", "value": "no meaningful effect"}, {"measurement": "inhibition of uridine diphosphate glucuronosyltransferase 1A1", "setting": "[2]", "value": "inhibitor"}, {"measurement": "Adverse events: abdominal distention (drug related)", "setting": "[3]; fasted, N = 19", "value": "0 n (%)"}, {"measurement": "Adverse events: anxiety", "setting": "[3]; fasted, N = 19", "value": "0 n (%)"}, {"measurement": "Adverse events: any event", "setting": "[3]; fasted, N = 19", "value": "0 n (%)"}, {"measurement": "Adverse events: diarrhea (drug related)", "setting": "[3]; fasted, N = 19", "value": "0 n (%)"}, {"measurement": "Adverse events: dysmenorrhea", "setting": "[3]; fasted, N = 19", "value": "0 n (%)"}, {"measurement": "Adverse events: eye irritation", "setting": "[3]; fasted, N = 19", "value": "0 n (%)"}, {"measurement": "Adverse events: rash maculopapular (drug related, led to withdrawal)", "setting": "[3]; fasted, N = 19", "value": "0 n (%)"}, {"measurement": "Adverse events: abdominal distention (drug related)", "setting": "[3]; high fat, N = 21", "value": "1 (5) n (%)"}, {"measurement": "Adverse events: anxiety", "setting": "[3]; high fat, N = 21", "value": "1 (5) n (%)"}, {"measurement": "Adverse events: any event", "setting": "[3]; high fat, N = 21", "value": "5 (24%) n (%) and 5 (24) n (%)"}, {"measurement": "Adverse events: diarrhea (drug related)", "setting": "[3]; high fat, N = 21", "value": "2 n (%) and 2 (10) n (%)"}, {"measurement": "Adverse events: dysmenorrhea", "setting": "[3]; high fat, N = 21", "value": "1 (5) n (%)"}, {"measurement": "Adverse events: eye irritation", "setting": "[3]; high fat, N = 21", "value": "0 n (%)"}, {"measurement": "Adverse events: rash maculopapular (drug related, led to withdrawal)", "setting": "[3]; high fat, N = 21", "value": "1 (5) n (%)"}, {"measurement": "Adverse events: abdominal distention (drug related)", "setting": "[3]; moderate fat, N = 20", "value": "0 n (%)"}, {"measurement": "Adverse events: anxiety", "setting": "[3]; moderate fat, N = 20", "value": "0 n (%)"}, {"measurement": "Adverse events: any event", "setting": "[3]; moderate fat, N = 20", "value": "0 n (%)"}, {"measurement": "Adverse events: diarrhea (drug related)", "setting": "[3]; moderate fat, N = 20", "value": "0 n (%)"}, {"measurement": "Adverse events: dysmenorrhea", "setting": "[3]; moderate fat, N = 20", "value": "0 n (%)"}, {"measurement": "Adverse events: eye irritation", "setting": "[3]; moderate fat, N = 20", "value": "0 n (%)"}, {"measurement": "Adverse events: rash maculopapular (drug related, led to withdrawal)", "setting": "[3]; moderate fat, N = 20", "value": "0 n (%)"}, {"measurement": "participants reporting AEs considered related to the study treatment", "setting": "[3]; part 2, tablets 200 mg, high-fat conditions", "value": 10, "unit": "%"}, {"measurement": "highest incidence of adverse events", "setting": "[3]; tablet 200 mg, high-fat conditions", "value": 24, "unit": "%"}, {"measurement": "inhibition across various HIV-1 subtypes", "setting": "HIV-1 subtypes", "value": "broad‐spectrum potent inhibition"}, {"measurement": "AUC(0-t)", "setting": "[4]; tablet 200 mg, fasted, n = 13", "value": 12200, "unit": "ng·h/mL"}, {"measurement": "AUC(0-t)", "setting": "[4]; [9]", "value": 34100, "unit": "ng·h/mL"}, {"measurement": "AUC(0-t)", "setting": "[4]; [10]", "value": 38500, "unit": "ng·h/mL"}, {"measurement": "AUC(0-inf)", "setting": "[4]; tablet 200 mg, fasted, n = 10", "value": 14200, "unit": "ng·h/mL"}, {"measurement": "AUC(0-inf)", "setting": "[4]; [9]", "value": 36900, "unit": "ng·h/mL"}, {"measurement": "AUC(0-inf)", "setting": "[4]; [10]", "value": 41600, "unit": "ng·h/mL"}, {"measurement": "Cmax", "setting": "[4]; tablet 200 mg, fasted, n = 13", "value": 351, "unit": "ng/mL"}, {"measurement": "Cmax", "setting": "[4]; [9]", "value": 1080, "unit": "ng/mL"}, {"measurement": "Cmax", "setting": "[4]; [10]", "value": 1440, "unit": "ng/mL"}, {"measurement": "AUC0-t, geometric LS mean ratio compared with fasted conditions", "setting": "[4]; [11]", "value": 2.79}, {"measurement": "AUC0-∞, geometric LS mean ratio compared with fasted conditions", "setting": "[4]; [11]", "value": 2.59}, {"measurement": "Cmax, geometric LS mean ratio compared with fasted conditions", "setting": "[4]; [11]", "value": 3.08}, {"measurement": "mean Cmax, fold higher than under fasted conditions", "setting": "[4]; tablet 200 mg, high-fat conditions, part 2", "value": "~3", "unit": "fold"}, {"measurement": "AUC0-t, geometric LS mean ratio compared with fasted conditions", "setting": "[4]; [12]", "value": 3.15}, {"measurement": "AUC0-∞, geometric LS mean ratio compared with fasted conditions", "setting": "[4]; [12]", "value": 2.93}, {"measurement": "Cmax, geometric LS mean ratio compared with fasted conditions", "setting": "[4]; [12]", "value": 4.10}, {"measurement": "mean estimate for CL/F, lower than under fasted conditions", "setting": "[4]; tablet 200 mg, moderate- or high-fat conditions, part 2", "value": "> 60", "unit": "%"}, {"measurement": "mean Cmax, fold higher than under fasted conditions", "setting": "[4]; tablet 200 mg, moderate-fat conditions, part 2", "value": "≈ 4 fold"}, {"measurement": "t1/2, arithmetic mean (SD)", "setting": "[4]; tablet, single dose 200 mg, fasted conditions, part 2, n = 10", "value": "25.9 (3.33) hour"}, {"measurement": "t1/2, arithmetic mean (SD)", "setting": "[4]; tablet, single dose 200 mg, high-fat conditions, part 2, N = 21", "value": "25.1 (4.18) hour"}, {"measurement": "t1/2, geometric mean (%CVb)", "setting": "[4]; tablet, single dose 200 mg, moderate-fat conditions, part 2, N = 20", "value": "24.9 (18.0) hour"}, {"measurement": "Adverse events: abdominal distention (drug related)", "setting": "[5]; part 1, capsule 200 mg", "value": "0 n (%)"}, {"measurement": "Adverse events: anxiety", "setting": "[5]; part 1, capsule 200 mg", "value": "0 n (%)"}, {"measurement": "Adverse events: diarrhea (drug related)", "setting": "[5]; part 1, capsule 200 mg", "value": "0 n (%)"}, {"measurement": "Adverse events: dysmenorrhea", "setting": "[5]; part 1, capsule 200 mg", "value": "0 n (%)"}, {"measurement": "Adverse events: eye irritation", "setting": "[5]; part 1, capsule 200 mg", "value": "0 n (%)"}, {"measurement": "Adverse events: rash maculopapular (drug related, led to withdrawal)", "setting": "[5]; part 1, capsule 200 mg", "value": "0 n (%)"}, {"measurement": "Adverse events: abdominal distention (drug related)", "setting": "[5]; part 1, tablet 200 mg", "value": "0 n (%)"}, {"measurement": "Adverse events: anxiety", "setting": "[5]; part 1, tablet 200 mg", "value": "0 n (%)"}, {"measurement": "Adverse events: any event", "setting": "[5]; part 1, tablet 200 mg", "value": "1 (6) n (%)"}, {"measurement": "Adverse events: diarrhea (drug related)", "setting": "[5]; part 1, tablet 200 mg", "value": "0 n (%)"}, {"measurement": "Adverse events: dysmenorrhea", "setting": "[5]; part 1, tablet 200 mg", "value": "0 n (%)"}, {"measurement": "Adverse events: eye irritation", "setting": "[5]; part 1, tablet 200 mg", "value": "1 (6%) n (%) and 1 (6) n (%)"}, {"measurement": "Adverse events: rash maculopapular (drug related, led to withdrawal)", "setting": "[5]; part 1, tablet 200 mg", "value": "0 n (%)"}, {"measurement": "estimated half-life", "setting": "[6]; 200-mg dose, healthy participants", "value": "approximately 22.6 hours"}, {"measurement": "tolerability", "setting": "[6]; phase I studies in healthy participants, headache most common AE", "value": "generally well tolerated"}, {"measurement": "AUC(0-t)", "setting": "[7]; capsule", "value": 33700, "unit": "ng·h/mL"}, {"measurement": "AUC(0-t)", "setting": "[7]; tablet", "value": 33800, "unit": "ng·h/mL"}, {"measurement": "AUC(0-inf)", "setting": "[7]; capsule", "value": 36900, "unit": "ng·h/mL"}, {"measurement": "AUC(0-inf)", "setting": "[7]; tablet", "value": 36900, "unit": "ng·h/mL"}, {"measurement": "Cmax", "setting": "[7]; capsule", "value": 1200, "unit": "ng/mL"}, {"measurement": "Cmax", "setting": "[7]; tablet", "value": 1310, "unit": "ng/mL"}, {"measurement": "AUC0-t, geometric LS mean ratio", "setting": "[7]; tablet vs capsule, part 1", "value": 1.00}, {"measurement": "AUC0-∞, geometric LS mean ratio", "setting": "[7]; tablet vs capsule, part 1", "value": 0.998}, {"measurement": "Cmax, geometric LS mean ratio", "setting": "[7]; tablet vs capsule, part 1", "value": 1.09}, {"measurement": "inhibition of organic anion-transporting polypeptide 1B3", "setting": "[8]", "value": "inhibitor"}]}
